Reference: ChEMBL document CHEMBL2163259, “ADME-guided design and synthesis of aryloxanyl pyrazolone derivatives to block mutant superoxide dismutase 1 (SOD1) cytotoxicity and protein aggregation: potential application for the treatment of amyotrophic lateral sclerosis” (J Med Chem, 2012)
Active and inactive are the calls of the source. The calls are words filed in the database; no cut-off is given here.

Tests used:
[1] = Half life in mouse microsomes at 5 uM incubated for 1 hr at 37 degC in presence of NADPH; format: ADME, Microsome; details: 1 h, 5 µM
[2] = species on record: Rattus norvegicus; assay: Inhibition of rat sodium channel site 2 at 10 uM by radioligand displacement assay
In short: (§1)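 Single concentration of 10 μM, tested in duplicate as part of a contracted panel of 68 in vitro enzyme and receptor assays. The panel covers common adverse CNS, cardiovascular, pulmonary and genotoxic targets.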

[3] = molecular target: Cytochrome P450 2D6 (Homo sapiens, UniProt P10635); assay: Inhibition of CYP2D6; format: ADME
Cytochrome P450 2D6, sequence (P10635 whole entry): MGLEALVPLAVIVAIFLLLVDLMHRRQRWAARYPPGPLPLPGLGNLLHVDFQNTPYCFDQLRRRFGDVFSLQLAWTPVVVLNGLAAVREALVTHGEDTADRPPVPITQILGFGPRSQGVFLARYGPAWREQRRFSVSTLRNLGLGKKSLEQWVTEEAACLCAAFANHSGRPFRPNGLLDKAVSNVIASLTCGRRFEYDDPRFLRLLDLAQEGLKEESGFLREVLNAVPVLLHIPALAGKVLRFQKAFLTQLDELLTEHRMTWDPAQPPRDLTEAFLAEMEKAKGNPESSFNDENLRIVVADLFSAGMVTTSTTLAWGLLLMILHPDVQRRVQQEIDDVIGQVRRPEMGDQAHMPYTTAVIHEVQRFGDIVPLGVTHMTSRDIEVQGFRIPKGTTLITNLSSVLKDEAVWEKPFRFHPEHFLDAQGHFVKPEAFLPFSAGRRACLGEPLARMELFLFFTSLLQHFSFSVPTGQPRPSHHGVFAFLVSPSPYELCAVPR
In short: (§2)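 Reversible inhibition of CYP isozymes in human liver microsomes, each isozyme with a single probe substrate. CYP3A4 tested with both testosterone and midazolam. IC50 determined.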

[4] = species on record: Rattus norvegicus; assay: Inhibition of rat GABAA receptor flunitrazepam site at 10 uM by radioligand displacement assay; in short: as §1
[5] = tested on: Superoxide dismutase [Cu-Zn] (Homo sapiens), P00441 [G94A]; assay: Inhibition of SOD1 G93A mutant aggregation-induced cytotoxicity in human HeLa cells by cytotoxicity protection assay; format: cell-based
Superoxide dismutase [Cu-Zn] (Homo sapiens), P00441 [G94A], sequence (P00441 whole entry G94A, the tested form may be a part): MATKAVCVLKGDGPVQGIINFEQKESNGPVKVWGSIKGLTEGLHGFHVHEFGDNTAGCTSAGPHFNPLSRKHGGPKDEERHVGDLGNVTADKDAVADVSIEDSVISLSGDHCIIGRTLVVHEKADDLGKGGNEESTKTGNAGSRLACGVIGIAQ

[6] = tested on: Plasma; assay: Plasma protein binding in human; format: ADME, cell-free
[7] = tested on: Mus musculus; assay: Neuroprotective activity in SOD1 G93A mutant B6SJL mouse ALS model assessed as life extension at 10 mg/kg administered qd for 1 week (reference value: 125.7 +/- 4.9 days); format: functional
[8] = species on record: Oryctolagus cuniculus; assay: Inhibition of rabbit Purinergic P2X receptor at 10 uM by radioligand displacement assay; format: tissue-based; in short: as §1
[9] = tested on: Caco-2; assay: Apparent permeability from apical to basolateral side in human Caco2 cells; format: ADME, cell-based
[10] = Cmax in Sprague-Dawley rat at 1 mg/kg, po; format: ADME, organism-based; design: dose 1 mg/kg, route oral; details: in vivo
In short: (§3)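 Sprague-Dawley rats given a single 1 mg/kg bolus, intravenous or oral. Plasma PK parameters (AUC, dose-normalised AUC, half-life, clearance, Vss, Cmax, Tmax, oral bioavailability) derived from plasma levels.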

[11] = Plasma concentration in B6SJL mouse at 300 mg/kg after 3 hrs by mass spectrometry; format: ADME, organism-based; design: dose 300 mg/kg
In short: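 B6SJL mice were given a single 300 mg/kg intraperitoneal bolus. Blood and brain were collected at 0, 1, 3, 6, 12 and 24 h, flash-frozen in liquid nitrogen and stored at -80 °C. Samples were analyzed by mass spectrometry with ESI ionization in MRM mode.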

[12] = molecular target: Sodium-dependent noradrenaline transporter (Homo sapiens) (UniProt P23975); assay: Inhibition of human norepinephrine transporter at 10 uM by radioligand displacement assay; in short: as §1
[13] = molecular target: Alpha-1B adrenergic receptor (Rattus norvegicus) (UniProt P15823); assay: Inhibition of rat adrenergic alpha1B receptor at 10 uM by radioligand displacement assay; in short: as §1
[14] = molecular target: Adenosine receptor A3 (Homo sapiens) (UniProt P0DMS8); assay: Inhibition of human adenosine A3 receptor at 10 uM by radioligand displacement assay
In short: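 Single concentration of 10 μM, tested in duplicate in a contract panel of 68 in vitro enzyme and receptor binding assays covering common adverse CNS, cardiovascular, pulmonary and genotoxic targets.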

[15] = species on record: Rattus norvegicus; assay: Inhibition of rat thyroid hormone receptor at 10 uM by radioligand displacement assay; in short: as §1
[16] = molecular target: Cytochrome P450 1A2 (Homo sapiens, UniProt P05177); assay: Inhibition of CYP1A2; format: ADME; in short: as §2
Cytochrome P450 1A2, sequence (P05177 whole entry): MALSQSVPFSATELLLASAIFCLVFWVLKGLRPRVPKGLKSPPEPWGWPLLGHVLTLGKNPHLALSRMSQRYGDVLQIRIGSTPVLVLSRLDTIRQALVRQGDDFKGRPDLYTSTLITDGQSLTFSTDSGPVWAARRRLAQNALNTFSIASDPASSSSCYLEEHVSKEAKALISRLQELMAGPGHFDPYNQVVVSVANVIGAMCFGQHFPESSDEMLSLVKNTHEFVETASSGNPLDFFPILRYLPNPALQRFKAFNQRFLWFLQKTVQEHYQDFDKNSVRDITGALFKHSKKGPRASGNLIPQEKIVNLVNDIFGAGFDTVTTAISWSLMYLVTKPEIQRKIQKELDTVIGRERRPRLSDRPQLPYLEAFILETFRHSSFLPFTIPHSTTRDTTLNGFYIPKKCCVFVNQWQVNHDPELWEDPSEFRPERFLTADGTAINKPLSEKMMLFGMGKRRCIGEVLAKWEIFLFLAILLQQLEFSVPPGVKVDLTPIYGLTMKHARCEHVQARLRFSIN

[17] = species on record: Rattus norvegicus; assay: Inhibition of rat N-type calcium channel at 10 uM by radioligand displacement assay; in short: as §1
[18] = AUClast in Sprague-Dawley rat at 1 mg/kg, iv; format: ADME, organism-based; design: dose 1 mg/kg, route intravenous, time 0 - last; details: plasma; in short: as §3
[19] = molecular target: Prostaglandin E2 receptor EP4 subtype (Homo sapiens) (UniProt P35408); assay: Inhibition of human prostanoid receptor EP4 at 10 uM by radioligand displacement assay; in short: as §1
Prostaglandin E2 receptor EP4 subtype (Homo sapiens), sequence (P35408 whole entry): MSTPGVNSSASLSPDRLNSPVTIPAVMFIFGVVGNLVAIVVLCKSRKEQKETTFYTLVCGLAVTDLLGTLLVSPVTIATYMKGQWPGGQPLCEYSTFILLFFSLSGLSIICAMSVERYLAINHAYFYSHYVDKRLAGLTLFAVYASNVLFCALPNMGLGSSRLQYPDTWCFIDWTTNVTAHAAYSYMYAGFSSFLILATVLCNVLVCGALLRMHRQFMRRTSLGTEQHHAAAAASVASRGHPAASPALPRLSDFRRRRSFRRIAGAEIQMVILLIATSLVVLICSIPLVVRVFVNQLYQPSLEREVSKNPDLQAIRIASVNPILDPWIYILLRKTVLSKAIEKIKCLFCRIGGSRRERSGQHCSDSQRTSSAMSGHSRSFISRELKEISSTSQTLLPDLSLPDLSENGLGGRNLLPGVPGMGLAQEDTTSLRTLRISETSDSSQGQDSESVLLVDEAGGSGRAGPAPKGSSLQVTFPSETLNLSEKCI

[20] = molecular target: L-type calcium channel, benzothiazepine site (Rattus norvegicus, UniProt P22002+P27732+Q02485); assay: Inhibition of rat calcium channel L-type, benzothiazepine site at 10 uM by radioligand displacement assay; in short: as §1
[21] = tested on: Caco-2; assay: Apparent permeability from basolateral to apical side in human Caco2 cells; format: ADME, cell-based
[22] = molecular target: B1 bradykinin receptor (Homo sapiens) (UniProt P46663); assay: Inhibition of human bradykinin B1 receptor at 10 uM by radioligand displacement assay
B1 bradykinin receptor (Homo sapiens), sequence (P46663 whole entry): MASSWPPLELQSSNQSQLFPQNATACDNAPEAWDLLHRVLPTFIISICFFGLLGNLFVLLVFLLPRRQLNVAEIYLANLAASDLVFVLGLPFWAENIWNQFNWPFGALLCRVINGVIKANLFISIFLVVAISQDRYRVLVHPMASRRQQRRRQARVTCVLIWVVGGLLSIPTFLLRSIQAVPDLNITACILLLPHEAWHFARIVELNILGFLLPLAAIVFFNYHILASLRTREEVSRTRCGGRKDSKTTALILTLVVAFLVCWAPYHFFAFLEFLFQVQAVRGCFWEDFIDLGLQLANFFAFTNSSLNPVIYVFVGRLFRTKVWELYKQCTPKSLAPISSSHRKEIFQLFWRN
In short: (§4)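 LeadProfilingScreen panel of 68 in vitro enzyme and receptor assays. Compound tested at 10 μM in duplicate.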

[23] = tested on: Mus musculus; assay: Neuroprotective activity in SOD1 G93A mutant B6SJL mouse ALS model assessed as life extension at 20 mg/kg administered qd for 1 week (reference value: 125.7 +/- 4.9 days); format: functional
[24] = molecular target: Glutamate NMDA receptor (Rattus norvegicus) (UniProt P35439+Q00959+Q00960+Q00961+Q62645+Q8VHN2+Q9R1M7); assay: Inhibition of rat NMDA receptor glutamate and glycine binding site at 10 uM by radioligand displacement assay; format: protein-complex assay; in short: as §1
[25] = molecular target: D(1A) dopamine receptor (Homo sapiens) (UniProt P21728); assay: Inhibition of human dopamine D1 receptor at 10 uM by radioligand displacement assay; in short: as §4
D(1A) dopamine receptor (Homo sapiens), sequence (P21728 whole entry): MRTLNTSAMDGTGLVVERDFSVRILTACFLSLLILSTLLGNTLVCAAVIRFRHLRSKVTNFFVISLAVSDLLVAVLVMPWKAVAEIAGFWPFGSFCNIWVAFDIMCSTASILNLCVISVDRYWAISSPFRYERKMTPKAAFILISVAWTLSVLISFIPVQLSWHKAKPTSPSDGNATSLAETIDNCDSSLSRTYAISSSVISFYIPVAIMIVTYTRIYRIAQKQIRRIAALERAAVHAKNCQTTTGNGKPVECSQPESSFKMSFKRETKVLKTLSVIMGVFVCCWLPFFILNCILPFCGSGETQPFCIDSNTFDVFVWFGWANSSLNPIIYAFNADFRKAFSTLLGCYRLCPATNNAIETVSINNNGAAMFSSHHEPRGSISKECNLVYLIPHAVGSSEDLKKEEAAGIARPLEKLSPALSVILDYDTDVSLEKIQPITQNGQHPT

[26] = molecular target: hERG (Homo sapiens, UniProt Q12809); assay: Inhibition of human ERG expressed in human HEK293 cells at 10 uM by patch clamp assay; format: cell-based; details: HEK293 cells that express hERG
hERG, sequence (Q12809 whole entry): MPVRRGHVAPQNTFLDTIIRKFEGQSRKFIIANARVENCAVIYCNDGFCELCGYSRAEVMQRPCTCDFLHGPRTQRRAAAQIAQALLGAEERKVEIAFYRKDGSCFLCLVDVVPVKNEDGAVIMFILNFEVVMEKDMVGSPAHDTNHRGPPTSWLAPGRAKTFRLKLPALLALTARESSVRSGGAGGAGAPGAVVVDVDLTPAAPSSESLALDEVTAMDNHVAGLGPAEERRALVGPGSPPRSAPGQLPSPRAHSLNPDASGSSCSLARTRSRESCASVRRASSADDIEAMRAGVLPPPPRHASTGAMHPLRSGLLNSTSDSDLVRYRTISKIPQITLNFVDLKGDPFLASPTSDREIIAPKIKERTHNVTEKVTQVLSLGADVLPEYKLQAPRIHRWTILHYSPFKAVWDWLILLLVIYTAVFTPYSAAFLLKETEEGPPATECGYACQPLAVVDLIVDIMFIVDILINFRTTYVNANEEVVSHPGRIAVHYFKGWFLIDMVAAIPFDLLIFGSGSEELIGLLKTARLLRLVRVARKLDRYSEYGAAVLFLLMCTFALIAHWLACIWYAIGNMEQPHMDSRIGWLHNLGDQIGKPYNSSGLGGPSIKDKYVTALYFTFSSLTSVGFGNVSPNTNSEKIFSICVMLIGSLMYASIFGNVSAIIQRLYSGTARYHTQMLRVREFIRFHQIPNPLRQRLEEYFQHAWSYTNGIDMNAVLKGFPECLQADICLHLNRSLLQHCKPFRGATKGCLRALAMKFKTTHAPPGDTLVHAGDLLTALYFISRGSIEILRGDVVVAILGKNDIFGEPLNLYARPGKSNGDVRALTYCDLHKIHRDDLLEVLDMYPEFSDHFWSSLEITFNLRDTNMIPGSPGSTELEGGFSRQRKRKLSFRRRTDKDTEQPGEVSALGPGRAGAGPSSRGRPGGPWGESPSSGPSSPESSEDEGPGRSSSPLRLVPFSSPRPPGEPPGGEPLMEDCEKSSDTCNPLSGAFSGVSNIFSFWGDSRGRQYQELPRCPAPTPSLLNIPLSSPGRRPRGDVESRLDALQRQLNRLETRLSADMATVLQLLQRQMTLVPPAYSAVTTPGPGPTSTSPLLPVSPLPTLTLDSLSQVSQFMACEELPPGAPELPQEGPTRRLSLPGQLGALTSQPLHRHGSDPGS
In short: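 Cloned hERG potassium channels expressed in HEK293 cells. FASTPatch patch-clamp screen with test compound at 10 μM, two experiments. E-4031 used as positive control. Solubility at test concentration checked by TurboSol; value given as mean % hERG antagonism.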

[27] = molecular target: B2 bradykinin receptor (Homo sapiens) (UniProt P30411); assay: Inhibition of human bradykinin B2 receptor at 10 uM by radioligand displacement assay; in short: as §4
[28] = molecular target: Glucocorticoid receptor (Homo sapiens) (UniProt P04150); assay: Inhibition of human glucocorticoid receptor at 10 uM by radioligand displacement assay; in short: as §1
Glucocorticoid receptor (Homo sapiens), sequence (P04150 whole entry): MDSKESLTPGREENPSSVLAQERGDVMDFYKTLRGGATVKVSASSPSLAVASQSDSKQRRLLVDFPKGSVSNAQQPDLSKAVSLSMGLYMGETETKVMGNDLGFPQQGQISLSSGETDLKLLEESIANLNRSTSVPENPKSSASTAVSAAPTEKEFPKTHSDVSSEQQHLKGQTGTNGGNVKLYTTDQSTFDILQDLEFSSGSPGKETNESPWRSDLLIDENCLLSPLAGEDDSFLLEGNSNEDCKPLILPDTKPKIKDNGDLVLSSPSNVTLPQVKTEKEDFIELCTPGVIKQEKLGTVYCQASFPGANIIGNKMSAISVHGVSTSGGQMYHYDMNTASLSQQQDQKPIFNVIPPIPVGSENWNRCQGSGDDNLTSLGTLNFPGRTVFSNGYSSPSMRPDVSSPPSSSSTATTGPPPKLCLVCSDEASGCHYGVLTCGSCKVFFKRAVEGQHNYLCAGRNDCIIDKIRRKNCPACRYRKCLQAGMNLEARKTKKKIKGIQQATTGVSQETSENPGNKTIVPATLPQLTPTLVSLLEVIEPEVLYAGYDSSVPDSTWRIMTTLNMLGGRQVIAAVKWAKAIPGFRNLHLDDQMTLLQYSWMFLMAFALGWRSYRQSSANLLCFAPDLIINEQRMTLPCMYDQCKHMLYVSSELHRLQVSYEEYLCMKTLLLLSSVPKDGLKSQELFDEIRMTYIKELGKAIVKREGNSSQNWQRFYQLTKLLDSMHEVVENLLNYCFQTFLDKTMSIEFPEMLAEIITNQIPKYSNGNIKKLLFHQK

[29] = molecular target: Substance-P receptor (Homo sapiens) (UniProt P25103); assay: Inhibition of human tachykinin NK1 receptor at 10 uM by radioligand displacement assay; in short: as §1
[30] = species on record: Rattus norvegicus; assay: Inhibition of rat kainate receptor glutamate binding site at 10 uM by radioligand displacement assay; in short: as §1
[31] = species on record: Homo sapiens; assay: Inhibition of human nicotinic acetylcholine receptor at 10 uM by radioligand displacement assay; in short: as §1
[32] = molecular target: Neuropeptide Y receptor type 1 (Homo sapiens) (UniProt P25929); assay: Inhibition of human Neuropeptide Y Y1 receptor at 10 uM by radioligand displacement assay; in short: as §4
[33] = molecular target: L-type calcium channel, dihydropyridine site (Rattus norvegicus, UniProt P22002+P27732+Q02485); assay: Inhibition of rat calcium channel L-type, dihydropyridine site at 10 uM by radioligand displacement assay; in short: as §1
[34] = molecular target: Endothelin receptor type B (Homo sapiens) (UniProt P24530); assay: Inhibition of human endothelin ETB at 10 uM by radioligand displacement assay; in short: as §1
Endothelin receptor type B (Homo sapiens), sequence (P24530 whole entry): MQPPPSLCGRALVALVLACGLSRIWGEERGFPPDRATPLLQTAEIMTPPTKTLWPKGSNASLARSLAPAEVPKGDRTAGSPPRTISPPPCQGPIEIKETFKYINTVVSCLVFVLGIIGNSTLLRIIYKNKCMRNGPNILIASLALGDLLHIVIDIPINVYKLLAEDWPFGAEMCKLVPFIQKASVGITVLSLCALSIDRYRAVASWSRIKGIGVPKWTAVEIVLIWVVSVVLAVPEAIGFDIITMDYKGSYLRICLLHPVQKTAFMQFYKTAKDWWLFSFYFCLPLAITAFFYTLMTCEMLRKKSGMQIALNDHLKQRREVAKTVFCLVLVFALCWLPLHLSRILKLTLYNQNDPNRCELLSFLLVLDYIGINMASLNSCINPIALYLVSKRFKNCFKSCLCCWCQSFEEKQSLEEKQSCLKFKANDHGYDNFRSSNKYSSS

[35] = tested on: Superoxide dismutase [Cu-Zn] (Homo sapiens), P00441 [G94A]; assay: Inhibition of SOD1 G93A mutant aggregation-induced cytotoxicity in rat PC12 cells assessed as cell viability incubated for 24 hrs and measured 72 hrs post compound dose by cytotoxicity protection assay; format: cell-based; details: PC-12
In short: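 PC12 cells expressing G93A SOD1-YFP fusion seeded 15000 cells/well, grown 24 h before dosing. 12-point dose response, top 32 μM, twofold dilutions. After 24 h, MG132 added (100 nM final). Viability measured 48 h later with Calcein-AM (1 μM final, 20 min, room temperature) fluorescence. EC50 derived from dose-response.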

**Q.** Which results are given for `O=c1cc(COc2cc(Cl)cc(Cl)c2)[nH][nH]1`?
**A.** t1/2 [1]: 36 min; inhibition [2]: 4%; IC50 [3]: > 50 µM; inhibition [4]: 12%; inhibition [5]: Active; PPB [6]: 98%; Survival [7]: 135 days; inhibition [8]: 1%; Papp [9]: 36.7 ×10⁻⁶ cm/s; Cmax [10]: 39 ng/mL; concentration at 3 h [11]: 342 µM; inhibition [12]: -10%; inhibition [13]: 0%; inhibition [14]: 6%; inhibition [15]: 10%; IC50 [16]: > 50 µM; inhibition [17]: 3%; AUC(0-t) [18]: 179 ng·h/mL; inhibition [19]: -8%; inhibition at 10 µM [20]: -2%; Papp [21]: 14.1 ×10⁻⁶ cm/s; inhibition [22]: 5%; Survival [23]: 142.5 days; inhibition [24]: 5%; inhibition [25]: 3%; inhibition at 10 µM [26]: 0.6%; inhibition [27]: -10%; inhibition [28]: 4%; inhibition [29]: 3%; inhibition [30]: 24%; inhibition [31]: 7%; inhibition [32]: -1%; inhibition at 10 µM [33]: -5%; inhibition [34]: 0%; Activity [35]: 100%
